NF-kB expr up: compounds increasing NF-kB expression in human neuronal cells; fold change at 12.5 µM; NF-kB reporter expression; active compounds read high; 1.6% of 190,000 active; in the data active = fold change above about 3.3
Pf gametocyte: inhibitors of late stage P. falciparum gametocyte viability; P. falciparum stage V gametocytes, ATP luminescence, 24 h; inhibition, % at 10.9 µM; 0.065% of 150,000 active; AID 743093;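 active = inhibition above the mean plus 3 SD of compounds within the control limits, set per campaign, cut at about 38% in these data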;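 note: 0% = DMSO wells and 100% = medium only without gametocytes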
STAT3 activator: increases IL-6 driven STAT3 reporter signal. 0.91% of 190,000 active. AID 871. activation (% of control), % at 5.6 µM. U3A cells, IL-6 STAT3-luciferase reporter, luminescence; 100% = signal with IL-6 EC80 alone;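 active = activation above the screen-wide mean of compound activation plus 3 SD, cut at about 130% in these data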;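 note: 0% = background luminescence of wells with medium and substrate only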
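Material: STAT1-lacking human U3A cells, STAT3 luciferase reporter | Benchmarks: IL-6-only wells as 100% reference | Probe or stimulus: IL-6 (33 ng/mL) | Timing: Compound 1 h, then IL-6 6 h at 37 °C | Detection: Luminescence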
STAT1 inh: inhibitors of IFN-gamma induced STAT1 signaling | 0.35% of 200,000 active | NIH 3T3 STAT1-luciferase reporter, luminescence | inhibition, % at 5.5 µM;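 active = inhibition above a set limit, the mean inhibition across all tested compounds plus 3 SD, cut at about 34% in these data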;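 note: 0% = IFN-gamma with DMSO and 100% = IFN-gamma with 300 µM nifuroxazide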
APP 5'UTR act: APP 5'UTR luciferase reporter activation. 1% of 190,000 active. activation, % at 2 µM. SH-SY5Y APP 5'UTR luciferase reporter, luminescence; zero percent = DMSO vehicle wells;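 active = activation above a set limit, based on mean plus 3 SD of controls, cut at about 140% in these data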
STAT1 activator: STAT1 signaling activation; NIH 3T3 STAT1-luciferase reporter, IFN-gamma, luminescence; 100% = IFN-gamma alone, no compound; 2.6% of 200,000 active; activation (% of control), % at 5.5 µM;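 active = activation above the screen-wide mean activation plus 3 SD, cut at about 130% in these data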;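 note: raw ratio to IFN-gamma control signal so 100% means no change and 0% no light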
STAT1 activ conf: confirmation of STAT1 signaling activators; shares compounds with STAT1 activator; NIH 3T3 STAT1-luciferase reporter, IFN-gamma potentiation, luminescence; 100% = IFN-gamma EC80 alone, no compound; activation (% of control), % at 5.7 µM; 97% of 1,200 active; AID 1262;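 active = activation above a set limit carried over from the earlier primary STAT1 screen, cut at about 140% in these data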;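 note: simple ratio to median IFN-gamma plus DMSO wells so 0% means no light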
NFkB act STAT1ct: activates NF-kappaB, counter-screen to STAT1 activators; shares compounds with STAT1 activator; HEK293T NF-kB luciferase reporter, TNF-alpha stimulated, luminescence; 100% = TNF-alpha with vehicle only; activation (% of control), % at 5.7 µM; 43% of 1,200 active; AID 1306;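 active = activation above the mean of solvent-only control wells plus 3 SD, set per campaign, cut at about 130% in these data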;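 note: TNF-alpha given at a submaximal dose yielding about 80% of full reporter signal; values are well signal over median control so 100% means no change and 0% no light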
STAT3 act 2: counter-screen for STAT1 activators: human STAT3 activation | activation (% of control), % at 5.7 µM | U3A cells STAT3-luciferase reporter, IL-6, luminescence; cells lack STAT1; 100 = IL-6 alone, no compound effect | shares compounds with STAT1 activator | 46% of 1,200 active | AID 1316;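 active = activation above the solvent-only control well mean plus 3 SD, set per plate batch, cut at about 110% in these data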;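 note: 0% = no luminescence and 100% = median IL-6 plus DMSO wells; higher means more STAT3 reporter activation so hits are non-selective activators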
* = called active by the depositor. A selection: hits, their analogues and other compounds. The true share with any hit is near 3.9%.

c1ccc(-c2noc(-c3ccc4ccccc4c3)n2)cc1 was read as NF-kB expr up 3, STAT3 activator 54, STAT1 inh -56, APP 5'UTR act 150*, STAT1 activator 151*, STAT1 activ conf 184*, NFkB act STAT1ct 76 and STAT3 act 2 91.
O=C(CNc1ccccc1)c1ccc([N+](=O)[O-])cc1 was read as NF-kB expr up 1.4, Pf gametocyte 2, STAT3 activator 113, STAT1 inh 0, APP 5'UTR act -1 and STAT1 activator 100.
`COc1cccc(/C=N/n2c(-c3cc(C)[nH]n3)n[nH]c2=S)c1O` gave Pf gametocyte -20.
Screening CC1=CN2C(=N)/C(=C/c3ccco3)C(=O)N=C2S1 returned NF-kB expr up 7.7*, Pf gametocyte 11, STAT3 activator 118, STAT1 inh -118, APP 5'UTR act 136*, STAT1 activator 206*, STAT1 activ conf 310*, NFkB act STAT1ct 167* and STAT3 act 2 120*.
Cc1ccc(/C=N/NC(=O)c2cccs2)s1 was read as NF-kB expr up 2.6, Pf gametocyte 13, STAT3 activator 102, STAT1 inh -29, APP 5'UTR act 43 and STAT1 activator 126.
For CC(C)NC(=O)NC(=O)COc1ccc(Br)cc1Br the results were NF-kB expr up 5.1*, STAT3 activator 83, STAT1 inh -88, APP 5'UTR act 203*, STAT1 activator 179*, STAT1 activ conf 235*, NFkB act STAT1ct 123 and STAT3 act 2 101.
`O=C(/C=C/c1cn(-c2ccccc2)nc1-c1ccccc1)Nc1ccc(C(=O)O)cc1` gave NF-kB expr up 2.6, Pf gametocyte 0, STAT3 activator 127, STAT1 inh -60, APP 5'UTR act 12, STAT1 activator 152*, STAT1 activ conf 148*, NFkB act STAT1ct 113 and STAT3 act 2 114*.
Screening CCOc1ccc(NC(=O)CCN2C(=O)c3ccccc3C2=O)cc1 returned Pf gametocyte 12.
Screening CCN(CC)c1ccc(C(=O)Nc2ccccc2)cc1[N+](=O)[O-] returned NF-kB expr up 1.6, STAT3 activator 96, STAT1 inh -68, APP 5'UTR act 98, STAT1 activator 160*, STAT1 activ conf 163*, NFkB act STAT1ct 129 and STAT3 act 2 97.
`Nc1c(Cl)ncnc1N/N=C/c1ccccn1` gave NF-kB expr up 1.1, Pf gametocyte -1, STAT3 activator 103, STAT1 inh -16, APP 5'UTR act -92 and STAT1 activator 114.
Cc1cccc(OCCCN2CCCCCC2)c1 was read as NF-kB expr up 0.85, STAT3 activator 102, STAT1 inh -5, APP 5'UTR act 9 and STAT1 activator 104.
`CCCCOC(=O)Nc1ccc2c(C)cc(=O)oc2c1` gave NF-kB expr up 5.8*, Pf gametocyte 14, STAT3 activator 90, STAT1 inh -72, APP 5'UTR act 138*, STAT1 activator 166*, STAT1 activ conf 197*, NFkB act STAT1ct 144* and STAT3 act 2 104.
For COc1cccc(-c2cn3nc4c(nc3n2)CCCC4)c1 the results were NF-kB expr up 3.6*, STAT3 activator 88, STAT1 inh -66, APP 5'UTR act 170*, STAT1 activator 160*, STAT1 activ conf 191*, NFkB act STAT1ct 111 and STAT3 act 2 89.
`C=CCNc1nc(-c2cc3ccccc3o2)cs1` gave NF-kB expr up 7.5*, STAT3 activator 80, STAT1 inh -94, APP 5'UTR act 210*, STAT1 activator 185*, STAT1 activ conf 226*, NFkB act STAT1ct 86 and STAT3 act 2 85.
O=C(CCS(=O)(=O)c1ccccc1)NC12CC3CC(CC(C3)C1)C2 was read as NF-kB expr up 2.8, STAT3 activator 113, STAT1 inh -58, APP 5'UTR act -3, STAT1 activator 151*, STAT1 activ conf 184*, NFkB act STAT1ct 133* and STAT3 act 2 128*.
COc1ccccc1N1CCN(c2nc(-c3ccccc3)cc(C(F)(F)F)n2)CC1 was read as NF-kB expr up 1, STAT3 activator 103, STAT1 inh 7, APP 5'UTR act 12 and STAT1 activator 94.
`CCCCNC(=O)Nc1nc2ccccc2s1` gave NF-kB expr up 1.3, Pf gametocyte 3, STAT3 activator 102, STAT1 inh -57, APP 5'UTR act 148*, STAT1 activator 152*, STAT1 activ conf 186*, NFkB act STAT1ct 128 and STAT3 act 2 116*.
`O=C(C[C@@H]1C/C=C\C[C@H](Cc2ccc(F)cc2)C(=O)OC[C@@H](c2ccccc2)NC1=O)NCCO` gave Pf gametocyte 5.
Screening O=C(COc1ccccc1Cl)Nc1ccc(Cl)cn1 returned NF-kB expr up 6.8*, Pf gametocyte 18, STAT3 activator 93, STAT1 inh -52, APP 5'UTR act 198*, STAT1 activator 151*, STAT1 activ conf 198*, NFkB act STAT1ct 120 and STAT3 act 2 108.
`CCOc1ccc(NC(=O)c2csc3c2CCCC3)cc1` gave NF-kB expr up 3.9*, STAT3 activator 104, STAT1 inh -79, APP 5'UTR act 127, STAT1 activator 171*, STAT1 activ conf 198*, NFkB act STAT1ct 139* and STAT3 act 2 104.
Screening CCOC(=O)N1CCN(C(=O)c2ccc(NC(C)=O)cc2)CC1 returned NF-kB expr up 1.1, STAT3 activator 101, STAT1 inh 5, APP 5'UTR act 1 and STAT1 activator 95.
Screening C/C(=N/NC(=O)c1ccoc1C)c1cccc(NC(=O)C(F)(F)F)c1 returned NF-kB expr up 1.6, Pf gametocyte -1, STAT3 activator 106, STAT1 inh -63, APP 5'UTR act 52, STAT1 activator 156*, STAT1 activ conf 116, NFkB act STAT1ct 109 and STAT3 act 2 96.
CN(C(=O)CSc1ncnc2c(-c3cccs3)nsc12)C1CCCCC1 was read as Pf gametocyte -8.
